The text below walks through data of ChEMBL document CHEMBL1156631 (J Med Chem, 2008).

Structures are written as SMILES. In brackets after ≈: the same amount, converted by molar mass.

The target of series [1] is T1, Cannabinoid receptor 2 (Homo sapiens, UniProt P34972). The series can be described thus: Binding affinity to CB2 receptor.
The target in series [2] is T2, Cannabinoid receptor 1 (Homo sapiens, UniProt P21554). The series can be described thus: Binding affinity to CB1 receptor.
Series [3] has as its target T2, Cannabinoid receptor 1. The series can be described thus: Agonist activity at human CB1 receptor expressed in Sf9 cells by GTP-europium binding assay. In outline:
(§1)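 Membranes were from Sf9 insect cells cotransfected with CB1 or CB2 plus Gαi3 (Bmax 1.7 pmol/mL). Compound (0.01 nM–10 µM, 1% DMSO final) was added to buffer with Hepes, BSA, 10 mM MgCl2, 150 mM NaCl, 5 µM GDP, 10 nM GTP-europium, saponin and membranes (CB1 4.5 µg/well, CB2 14 µg/well). 100% efficacy was set by 3 µM reference agonist.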

In series [4] the target is T1, Cannabinoid receptor 2. The series can be described thus: Agonist activity at human recombinant CB2 receptor expressed in Sf9 cells by GTP-europium binding assay. In outline: as §1
Series [5] has as its target T2, Cannabinoid receptor 1. The series can be described thus: Agonist activity at human recombinant CB1 receptor expressed in Sf9 cells by GTP-europium binding assay relative to CP-55940. In outline:
(§2)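 Membranes were from Sf9 insect cells cotransfected with CB1 or CB2 plus Gαi3 (Bmax 1.7 pmol/mL). Compound (0.01 nM–10 µM, 1% DMSO final) was added to buffer with Hepes, BSA, 10 mM MgCl2, 150 mM NaCl, 5 µM GDP, 10 nM GTP-europium, saponin and membranes (CB1 4.5 µg/well, CB2 14 µg/well). Incubation was 45 min at room temperature, then filtration and washing, with fluorescence read at 615 nm. 100% efficacy was set by 3 µM reference agonist.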

In series [6] the target is T1, Cannabinoid receptor 2. Nature of the series: Agonist activity at human recombinant CB2 receptor expressed in Sf9 cells by GTP-europium binding assay relative to CP-55940. Summed up:
as §2

For series [7], the target named is T2, Cannabinoid receptor 1. The series can be described thus: Agonist activity at human recombinant CB1 receptor expressed in CHO-K1 cells assessed as inhibition of forskolin-stimulated intracellular cAMP level. It is filed as functional, cell-based. In outline:
(§3)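 CHO-K1 cells stably expressing human or rat CB1 or CB2 were used. Compounds were diluted from DMSO into HBSS/HEPES/BSA buffer containing 60 µM forskolin, then combined with 5000 cells/well plus Alexa647 anti-cAMP antibody, 1 h at room temperature. A biotinylated-cAMP detection mix was added for another 1 h.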

Series [8] has as its target T1, Cannabinoid receptor 2. Nature of the series: Agonist activity at human recombinant CB2 receptor expressed in CHO-K1 cells assessed as inhibition of forskolin-stimulated intracellular cAMP level. The format is functional, cell-based. In outline:
as §3

For series [9], the target named is T2, Cannabinoid receptor 1. The series can be described thus: Agonist activity at human recombinant CB1 receptor expressed in CHO-K1 cells assessed as inhibition of forskolin-stimulated intracellular cAMP level relative to CP-55940. It is filed as functional, cell-based. In outline:
(§4)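 CHO-K1 cells stably expressing human or rat CB1 or CB2 were used. Compounds were diluted from DMSO into HBSS/HEPES/BSA buffer containing 60 µM forskolin, then combined with 5000 cells/well plus Alexa647 anti-cAMP antibody, 1 h at room temperature. A biotinylated-cAMP detection mix was added for another 1 h. Emission at 665 nm gave concentration-response curves and EC50; Emax is expressed as a percentage of the reference agonist maximum.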

Series [10] concerns the target T1, Cannabinoid receptor 2. Nature of the series: Agonist activity at human recombinant CB2 receptor expressed in CHO-K1 cells assessed as inhibition of forskolin-stimulated intracellular cAMP level relative to CP-55940. The format is functional, cell-based. In outline:
as §4

For series [11], the target named is Cannabinoid receptor 1 (Rattus norvegicus, UniProt P20272). Nature of the series: Agonist activity at rat recombinant CB1 receptor expressed in CHO-K1 cells assessed as inhibition of forskolin-stimulated intracellular cAMP level. The format is functional, cell-based. Summed up:
as §3

The target of series [12] is T3, Cannabinoid receptor 2 (Rattus norvegicus, UniProt Q9QZN9).
T3 sequence (Q9QZN9 whole entry): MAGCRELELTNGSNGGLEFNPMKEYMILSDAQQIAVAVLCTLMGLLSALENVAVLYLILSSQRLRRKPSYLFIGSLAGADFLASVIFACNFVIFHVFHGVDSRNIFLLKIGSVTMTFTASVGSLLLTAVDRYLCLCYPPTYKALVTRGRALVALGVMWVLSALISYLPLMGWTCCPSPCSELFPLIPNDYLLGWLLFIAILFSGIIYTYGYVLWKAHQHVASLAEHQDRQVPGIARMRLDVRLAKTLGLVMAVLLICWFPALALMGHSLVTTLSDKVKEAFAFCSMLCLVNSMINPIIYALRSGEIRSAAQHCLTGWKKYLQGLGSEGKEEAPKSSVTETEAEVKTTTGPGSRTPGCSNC
Nature of the series: Agonist activity at rat recombinant CB2 receptor expressed in CHO-K1 cells assessed as inhibition of forskolin-stimulated intracellular cAMP level. It is filed as functional, cell-based. In outline:
as §4

For series [13], the target named is Cannabinoid receptor 1 (Rattus norvegicus) (UniProt P20272). The series can be described thus: Agonist activity at rat recombinant CB1 receptor expressed in CHO-K1 cells assessed as inhibition of forskolin-stimulated intracellular cAMP level relative to CP-55940. The format is functional, cell-based. In outline:
as §4

Series [14] addresses T4, Cannabinoid receptor 2 (Rattus norvegicus) (UniProt Q9QZN9).
T4 sequence (whole entry): T3 sequence (Q9QZN9 whole entry)
Nature of the series: Agonist activity at rat recombinant CB2 receptor expressed in CHO-K1 cells assessed as inhibition of forskolin-stimulated intracellular cAMP level relative to CP-55940. It is filed as functional, cell-based. Summed up: as §4

Series [15] can be described thus: Solubility in simulated intestinal fluid. Conditions: read-out: Stability. The format is physicochemical.
Series [16] can be described thus: Cmax in rat at 10 mg/kg, po. The format is ADME, organism-based. Also on record: dose 10 mg/kg, route oral. As to conditions: in vivo.
Series [17] can be described thus: (§5) AUC in rat at 10 mg/kg, po. It is filed as ADME, organism-based, Plasma. Also noted: dose 10 mg/kg, route oral. Conditions: plasma.
The nature of series [18]: (§6) Oral bioavailability in rat at 10 mg/kg. The format is ADME, organism-based. Conditions: in vivo.
Series [19] is described as follows: Half life in rat at 10 mg/kg, po. Also on record: dose 10 mg/kg, route oral. The format is ADME, organism-based. As to conditions: in vivo.
Series [20] has as its system Rattus norvegicus. The series can be described thus: Oral bioavailability in rat. The format is ADME, organism-based. Conditions: in vivo.
Series [21] can be described thus: Metabolic stability in human liver microsomes. The format is ADME, Microsome. As to conditions: read-out: Stability.
A short description of series [22]: Metabolic stability in rat liver microsomes. Conditions: read-out: Stability. The format is ADME, Microsome.
Series [23] concerns Rattus norvegicus. Nature of the series: Clearance in rat at 0.5 mg/kg, iv. As to conditions: in vivo. The format is ADME, organism-based. Also noted: dose 0.5 mg/kg, route intravenous.
In series [24] the test system is Rattus norvegicus. Described as §5. The format is ADME, organism-based, Plasma. Also noted: dose 10 mg/kg, route oral. Conditions: in vivo.
Series [25] relates to Rattus norvegicus. The description is as §6. It is filed as ADME, organism-based. Conditions: in vivo.

T1 sequence (P34972 whole entry): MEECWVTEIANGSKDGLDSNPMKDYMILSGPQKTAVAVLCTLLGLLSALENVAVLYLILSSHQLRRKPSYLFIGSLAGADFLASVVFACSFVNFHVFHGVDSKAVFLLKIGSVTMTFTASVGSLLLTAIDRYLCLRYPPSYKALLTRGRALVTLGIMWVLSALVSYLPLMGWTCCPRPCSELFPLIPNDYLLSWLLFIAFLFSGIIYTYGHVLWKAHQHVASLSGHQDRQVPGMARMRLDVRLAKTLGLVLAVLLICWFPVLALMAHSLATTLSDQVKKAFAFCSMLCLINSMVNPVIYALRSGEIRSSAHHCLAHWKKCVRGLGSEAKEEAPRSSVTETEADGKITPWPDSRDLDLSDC
Cannabinoid receptor 1 (Rattus norvegicus, UniProt P20272), sequence (P20272 whole entry): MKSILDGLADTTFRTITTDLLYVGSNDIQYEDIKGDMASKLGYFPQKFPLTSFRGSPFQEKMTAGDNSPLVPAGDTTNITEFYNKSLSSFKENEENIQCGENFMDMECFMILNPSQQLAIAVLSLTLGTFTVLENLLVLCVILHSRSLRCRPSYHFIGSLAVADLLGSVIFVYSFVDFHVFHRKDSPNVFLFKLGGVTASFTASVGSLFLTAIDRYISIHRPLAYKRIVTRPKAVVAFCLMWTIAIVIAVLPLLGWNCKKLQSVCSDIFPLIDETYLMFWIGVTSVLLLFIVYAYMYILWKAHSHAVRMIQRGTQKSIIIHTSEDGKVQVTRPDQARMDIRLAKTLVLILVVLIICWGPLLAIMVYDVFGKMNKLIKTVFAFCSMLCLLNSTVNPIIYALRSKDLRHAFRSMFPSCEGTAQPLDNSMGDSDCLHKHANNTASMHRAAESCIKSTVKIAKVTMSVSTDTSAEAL
T2 sequence (P21554 whole entry): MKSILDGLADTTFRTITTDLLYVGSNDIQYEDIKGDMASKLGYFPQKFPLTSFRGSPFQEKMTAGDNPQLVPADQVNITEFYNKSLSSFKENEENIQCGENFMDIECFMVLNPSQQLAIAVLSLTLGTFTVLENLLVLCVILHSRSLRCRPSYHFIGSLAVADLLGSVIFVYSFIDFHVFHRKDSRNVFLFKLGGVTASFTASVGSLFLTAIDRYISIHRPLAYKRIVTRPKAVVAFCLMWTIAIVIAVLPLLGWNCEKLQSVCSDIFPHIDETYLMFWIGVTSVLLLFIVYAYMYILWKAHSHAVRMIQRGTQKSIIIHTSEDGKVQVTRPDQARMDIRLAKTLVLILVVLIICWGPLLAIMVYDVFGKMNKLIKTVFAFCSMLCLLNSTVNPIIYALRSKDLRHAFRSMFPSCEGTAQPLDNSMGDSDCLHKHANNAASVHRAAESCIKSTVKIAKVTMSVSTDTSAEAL
Cannabinoid receptor 1 (Rattus norvegicus), sequence (P20272 whole entry): as the sequence (P20272 whole entry) above

Turning to `Cc1ccc2c(=O)c(C(=O)NC3CCCCC3)cn(Cc3ccc(F)cc3)c2n1`, the Ki at Cannabinoid receptor 2 [1] was found to be 0.0055 µM; at Cannabinoid receptor 1 [2] it was 0.015 µM.

Consider `Fc1ccc(-c2noc(CCCNc3cnc4ccc(Cl)cc4c3)n2)c(Cl)c1`, for which the EC50 on Cannabinoid receptor 1 [3] came to 0.22 µM; on Cannabinoid receptor 2 [4] it was 0.0017 µM; at Cannabinoid receptor 1 [7], 0.56 µM; on Cannabinoid receptor 2 [8] it was 0.0022 µM; on Cannabinoid receptor 1 [11] it was 0.077 µM; at Cannabinoid receptor 2 [12] it was 0.0013 µM. Also, the Emax at Cannabinoid receptor 1 [5] turned out to be 51%; on Cannabinoid receptor 2 [6], 110%; at Cannabinoid receptor 1 [9], 88%; at Cannabinoid receptor 2 [10], 94%; in [13] it was 85%; in series [14], 90%. Further, in series [15], the solubility was 87 µg/mL (≈ 208 µM). Moreover, in [16], the highest level (Cmax) was 8400 ng/mL. The AUC in series [17] was 43000 ng·h/mL. In addition, in [18], the bioavailability was less than 100%. This compound also gave a half-life in series [19] of 5.1 h.

Consider `CCn1c2ccccc2c2cc(NC(=O)CCc3nc(-c4ccccc4F)no3)ccc21`, for which the EC50 on Cannabinoid receptor 1 [3] is greater than 10 µM; on Cannabinoid receptor 1 [7] it was greater than 1 µM; at Cannabinoid receptor 1 [11], greater than 1 µM; on Cannabinoid receptor 2 [12], 0.033 µM. Also, the maximal effect (Emax) on Cannabinoid receptor 2 [6] is 100%; at Cannabinoid receptor 2 [10], 93%; in series [14], 91%. Moreover, the F with Rattus norvegicus [20] and in the series on Rattus norvegicus [25] was 13% in each case. The microsomal CLint in series [21] worked out at 274 µL/min/mg; in series [22], 198 µL/min/mg. Besides, the CL in the series with Rattus norvegicus [23] is 20 mL/min/kg. For the same compound, in series [15], the solubility was 2 µg/mL (≈ 4.67 µM). Also, the concentration in series [16] peaked (Cmax) at 100 ng/mL. Besides, the AUC in the series with Rattus norvegicus [24] was 460 ng·h/mL. The half-life in series [19] was 1.6 h.

In the case of `N#Cc1cc(NC(=O)CCc2nc(-c3ccc(F)cc3Cl)no2)cnc1OCC(F)(F)F`, the concentration for a half-maximal effect (EC50) at Cannabinoid receptor 1 [3] was greater than 10 µM; on Cannabinoid receptor 2 [4] it was 0.014 µM; on Cannabinoid receptor 1 [7], greater than 1 µM; at Cannabinoid receptor 2 [8], 0.031 µM; on Cannabinoid receptor 1 [11], greater than 1 µM; at Cannabinoid receptor 2 [12], 0.0031 µM. Further, the maximal effect (Emax) was 110% at Cannabinoid receptor 2 [6], 97% on Cannabinoid receptor 2 [10] and 100% in series [14]. Also, the solubility in [15] is 24 µg/mL (≈ 51.1 µM). In addition, in series [16], the highest level (Cmax) was 3400 ng/mL. In addition, the exposure (AUC) in series [17] was 21000 ng·h/mL. This compound also had a bioavailability in [18] of 36%. The half-life in series [19] is 3.1 h.
